Key:
Heart [1] = experiment: Biodistribution in ICR mouse heart at 1 uCi, iv after 30 mins postinjection; type: ADME, organism-based; conditions: in vivo, 0.5 h
In short: (§1)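 Female ICR mice (18–22 g, n = 5) received HPLC-purified radiotracer by tail vein (0.1 mL). They were killed by cervical fracture at the stated times. Blood and organs were removed, weighed and gamma-counted. Uptake expressed as percent injected dose per gram of tissue (%ID/g), given as mean with SD.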

Liver [2] = experiment: Biodistribution in ICR mouse liver at 1 uCi, iv after 15 mins postinjection; type: ADME, organism-based; conditions: in vivo, 0.25 h; in short: as §1
Spleen [3] = experiment: Biodistribution in ICR mouse spleen at 1 uCi, iv after 60 mins postinjection; type: ADME, organism-based; conditions: in vivo, 1 h; in short: as §1
Muscle tissue [4] = experiment: Biodistribution in ICR mouse muscle at 1 uCi, iv after 120 mins postinjection; type: ADME, organism-based; conditions: in vivo, 2 h; in short: as §1
Blood [5] = experiment: Biodistribution in ICR mouse blood at 1 uCi, iv after 240 mins postinjection; type: ADME, organism-based; conditions: in vivo, 4 h; in short: as §1
Stomach [6] = experiment: Biodistribution in ICR mouse stomach at 1 uCi, iv measured per organ after 240 mins postinjection; type: ADME, organism-based; conditions: in vivo, 4 h
Thyroid gland [7] = experiment: Biodistribution in ICR mouse thyroid at 1 uCi, iv after 120 mins postinjection; type: ADME, organism-based; conditions: in vivo, 2 h
In short: (§2)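 Female ICR mice (18–22 g, n = 5) received HPLC-purified radioiodinated tracer by tail vein (0.1 mL, 1 µCi). They were killed by cervical fracture at 15, 30, 60, 120 or 240 min post-injection. Blood and organs were removed, weighed and gamma-counted. Uptake is expressed as %ID/g, mean ± SD, n = 4–5.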

Liver [8] = experiment: Biodistribution in ICR mouse liver at 1 uCi, iv after 60 mins postinjection; type: ADME, organism-based; conditions: in vivo, 1 h; in short: as §1
Mus musculus = experiment: Biodistribution in ICR mouse small intestine at 1 uCi, iv after 30 mins postinjection; type: ADME, organism-based; conditions: in vivo, 0.5 h; in short: as §1
Muscle tissue [9] = experiment: Biodistribution in ICR mouse muscle at 1 uCi, iv after 30 mins postinjection; type: ADME, organism-based; conditions: in vivo, 0.5 h; in short: as §1
Liver [10] = experiment: Biodistribution in ICR mouse liver at 1 uCi, iv after 240 mins postinjection; type: ADME, organism-based; conditions: in vivo, 4 h; in short: as §1
Heart [11] = experiment: Biodistribution in ICR mouse heart at 1 uCi, iv after 120 mins postinjection; type: ADME, organism-based; conditions: in vivo, 2 h; in short: as §1
Kidney [12] = experiment: Biodistribution in ICR mouse kidney at 1 uCi, iv after 120 mins postinjection; type: ADME, organism-based; conditions: in vivo, 2 h; in short: as §1
Lung [13] = experiment: Biodistribution in ICR mouse lung at 1 uCi, iv after 60 mins postinjection; type: ADME, organism-based; conditions: in vivo, 1 h; in short: as §1
Thyroid gland [14] = experiment: Biodistribution in ICR mouse thyroid at 1 uCi, iv after 30 mins postinjection; type: ADME, organism-based; conditions: in vivo, 0.5 h; in short: as §2
Stomach [15] = experiment: Biodistribution in ICR mouse stomach at 1 uCi, iv measured per organ after 60 mins postinjection; type: ADME, organism-based; conditions: in vivo, 1 h; in short: as §2
Heart [16] = experiment: Biodistribution in ICR mouse heart at 1 uCi, iv after 240 mins postinjection; type: ADME, organism-based; conditions: in vivo, 4 h; in short: as §1
Muscle tissue [17] = experiment: Biodistribution in ICR mouse muscle at 1 uCi, iv after 240 mins postinjection; type: ADME, organism-based; conditions: in vivo, 4 h; in short: as §1
Kidney [18] = experiment: Biodistribution in ICR mouse kidney at 1 uCi, iv after 30 mins postinjection; type: ADME, organism-based; conditions: in vivo, 0.5 h; in short: as §1
Blood [19] = experiment: Biodistribution in ICR mouse blood at 1 uCi, iv after 60 mins postinjection; type: ADME, organism-based; conditions: in vivo, 1 h; in short: as §1
Lung [20] = experiment: Biodistribution in ICR mouse lung at 1 uCi, iv after 15 mins postinjection; type: ADME, organism-based; conditions: in vivo, 0.25 h; in short: as §1
Brain = experiment: Biodistribution in ICR mouse brain at 1 uCi, iv after 120 mins postinjection; type: ADME, organism-based; conditions: in vivo, 2 h; in short: as §1
[21] = 1-Octanol-sodium phosphate buffer distribution coefficient, log D of the compound at pH 7.4; type: physicochemical
In short: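 Shake-flask partition of HPLC-purified radiotracer between 1-octanol and 0.05 mol/L sodium phosphate buffer pH 7.4, phases mutually pre-saturated (3 mL each). […] Octanol layer re-distributed until values were consistent. Triplicate, repeated three times.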

Spleen [22] = experiment: Biodistribution in ICR mouse spleen at 1 uCi, iv after 240 mins postinjection; type: ADME, organism-based; conditions: in vivo, 4 h; in short: as §1
Kidney [23] = experiment: Biodistribution in ICR mouse kidney at 1 uCi, iv after 15 mins postinjection; type: ADME, organism-based; conditions: in vivo, 0.25 h; in short: as §1
Muscle tissue [24] = experiment: Biodistribution in ICR mouse muscle at 1 uCi, iv after 15 mins postinjection; type: ADME, organism-based; conditions: in vivo, 0.25 h; in short: as §1
Stomach [25] = experiment: Biodistribution in ICR mouse stomach at 1 uCi, iv measured per organ after 15 mins postinjection; type: ADME, organism-based; conditions: in vivo, 0.25 h
Stomach [26] = experiment: Biodistribution in ICR mouse stomach at 1 uCi, iv measured per organ after 120 mins postinjection; type: ADME, organism-based; conditions: in vivo, 2 h

For [125I]c1ccc(CN2CCN(Cc3ccc4c(c3)OCO4)CC2)cc1, the Drug uptake (Heart [1]) was 2.79 % ID/g, the Drug uptake (Liver [2]) was 9 % ID/g and the Drug uptake (Spleen [3]) was 5.7 % ID/g. For the same compound, the Drug uptake (Muscle tissue [4]) was 1.06 % ID/g, the Drug uptake (Blood [5]) was 0.72 % ID/g and the Drug uptake (Stomach [6]) was 1.68 %ID. The Drug uptake (Thyroid gland [7]) was 1.4 % ID/g, the Drug uptake (Liver [8]) was 5.68 % ID/g and the Drug uptake (Mus musculus) was 10.21 % ID/g. For the same compound, the Drug uptake (Muscle tissue [9]) was 1.78 % ID/g, the Drug uptake (Liver [10]) was 3.95 % ID/g and the Drug uptake (Heart [11]) was 1.24 % ID/g. It also gave a Drug uptake (Kidney [12]) of 7.82 % ID/g, a Drug uptake (Lung [13]) of 6.29 % ID/g and a Drug uptake (Thyroid gland [14]) of 2.3 % ID/g. For the same compound, the Drug uptake (Stomach [15]) was 1.78 %ID, the Drug uptake (Heart [16]) was 0.75 % ID/g and the Drug uptake (Muscle tissue [17]) was 0.72 % ID/g. For the same compound, the Drug uptake (Kidney [18]) was 9.65 % ID/g, the Drug uptake (Blood [19]) was 0.81 % ID/g and the Drug uptake (Lung [20]) was 12.49 % ID/g. The Drug uptake (Brain) was 3.75 % ID/g, the logD [21] was 2.98 and the Drug uptake (Spleen [22]) was 2.83 % ID/g. It also gave a Drug uptake (Kidney [23]) of 12.72 % ID/g, a Drug uptake (Muscle tissue [24]) of 2.35 % ID/g and a Drug uptake (Stomach [25]) of 2.32 %ID. It also gave a Drug uptake (Stomach [26]) of 2.54 %ID.

Source: ChEMBL document CHEMBL1772977, “Synthesis and biological evaluation of novel 4-benzylpiperazine ligands for sigma-1 receptor imaging” (Bioorg Med Chem, 2011)
